Experimental data taken from ChEMBL document CHEMBL2146397, “The Substrate-Activity-Screening methodology applied to receptor tyrosine kinases: a proof-of-concept study” (Eur J Med Chem, 2012).
Square brackets hold non-standard residues; d marks the D form. Peptide text beside a SMILES is read from it. * marks the point of attachment. Trp(6-Cl) = N[C@@H](Cc1c[nH]c2cc(Cl)ccc12)C(=O)O; X2 = O=C(O)[C@H]1CCCC[C@@H]1C(=O)*; 3Pal = N[C@@H](Cc1cccnc1)C(=O)O

Target: Insulin-like growth factor 1 receptor (Homo sapiens, UniProt P08069)
Test: Activity at pre-activated human GST-His6-tagged IGF-1R expressed in Sf9 cells assessed as initial phosphorylation rate at 10 uM measured every 2 mins for 60 mins by Michaelis-Menten constant based ADP Quest assay
How it was run: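 Reaction buffer was the same plus 0.1 mg/mL BSA, with kinase, peptide substrate and detection reagents. Started with ATP; fluorescence read every 2 min for 60 min; 3 independent experiments.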

Insulin-like growth factor 1 receptor, sequence (P08069 31-736 limits assumed): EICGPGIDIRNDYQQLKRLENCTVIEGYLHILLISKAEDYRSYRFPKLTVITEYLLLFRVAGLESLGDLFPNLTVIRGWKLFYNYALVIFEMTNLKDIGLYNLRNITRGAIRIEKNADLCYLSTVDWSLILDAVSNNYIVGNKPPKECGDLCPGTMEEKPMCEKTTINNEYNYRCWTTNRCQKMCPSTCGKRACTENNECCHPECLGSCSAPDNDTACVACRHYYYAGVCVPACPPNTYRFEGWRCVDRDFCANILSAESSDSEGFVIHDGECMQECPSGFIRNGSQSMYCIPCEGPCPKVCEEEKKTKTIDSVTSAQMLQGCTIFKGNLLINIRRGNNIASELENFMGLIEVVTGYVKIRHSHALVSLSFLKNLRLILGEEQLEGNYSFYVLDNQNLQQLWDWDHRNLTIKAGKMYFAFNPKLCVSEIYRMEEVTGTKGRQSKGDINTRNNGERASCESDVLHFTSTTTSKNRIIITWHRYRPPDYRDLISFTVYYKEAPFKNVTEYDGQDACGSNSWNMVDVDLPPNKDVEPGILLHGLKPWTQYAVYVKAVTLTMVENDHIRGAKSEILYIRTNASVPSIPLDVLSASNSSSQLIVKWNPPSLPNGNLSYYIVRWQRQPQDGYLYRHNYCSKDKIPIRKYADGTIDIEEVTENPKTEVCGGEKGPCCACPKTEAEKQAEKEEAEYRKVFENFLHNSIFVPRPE
Insulin-like growth factor 1 receptor, sequence (P08069 741-1367 limits assumed): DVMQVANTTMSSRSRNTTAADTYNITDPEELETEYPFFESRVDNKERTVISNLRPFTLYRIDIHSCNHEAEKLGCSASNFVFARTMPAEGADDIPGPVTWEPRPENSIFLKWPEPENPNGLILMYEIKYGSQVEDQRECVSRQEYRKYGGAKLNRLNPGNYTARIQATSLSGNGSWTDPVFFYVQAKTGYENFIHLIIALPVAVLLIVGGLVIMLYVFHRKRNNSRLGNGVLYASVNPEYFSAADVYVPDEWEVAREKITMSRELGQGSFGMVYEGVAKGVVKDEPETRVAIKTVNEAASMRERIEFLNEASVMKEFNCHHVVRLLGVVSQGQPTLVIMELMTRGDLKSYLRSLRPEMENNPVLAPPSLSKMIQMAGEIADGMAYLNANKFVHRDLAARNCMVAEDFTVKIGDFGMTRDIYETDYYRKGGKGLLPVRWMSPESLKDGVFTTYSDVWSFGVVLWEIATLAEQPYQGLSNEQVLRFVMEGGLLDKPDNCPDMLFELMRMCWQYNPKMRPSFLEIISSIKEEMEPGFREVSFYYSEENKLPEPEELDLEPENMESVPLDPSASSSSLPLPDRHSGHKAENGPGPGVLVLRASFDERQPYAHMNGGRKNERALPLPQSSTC

| SMILES | Activity [nM/s] |
| --- | --- |
| CNC(=O)[C@H](Cc1c[nH]c2cc(Cl)ccc12)NC(=O)[C@H](CCC(=O)O)NC(=O)[C@H](Cc1ccccc1)NC(=O)[C@H](Cc1ccc(O)cc1)NC(=O)[C@H](Cc1cccnc1)NC(C)=O (Ac-[3Pal]YFE[Trp(6-Cl)]-NHMe) | 1 |
| CNC(=O)[C@H](Cc1c[nH]c2ccccc12)NC(=O)[C@H](CCC(=O)O)NC(=O)[C@H](Cc1ccccc1)NC(=O)[C@H](Cc1ccc(O)cc1)NC(=O)c1ccccc1[N+](=O)[O-] (HELM PEPTIDE1{[O=C(c1ccccc1[N+](=O)[O-])[*:2]].Y.F.E.W.[CN[*:1]]}$$$$V2.0) | 3.3 |
| CNC(=O)[C@H](Cc1ccccc1)NC(=O)[C@H](CCC(=O)O)NC(=O)[C@H](Cc1ccccc1)NC(=O)[C@H](Cc1ccc(O)cc1)NC(=O)c1ccccc1[N+](=O)[O-] (HELM PEPTIDE1{[O=C(c1ccccc1[N+](=O)[O-])[*:2]].Y.F.E.F.[CN[*:1]]}$$$$V2.0) | 4.6 |
| CNC(=O)[C@H](Cc1ccccc1)NC(=O)[C@H](CCC(=O)O)NC(=O)[C@H](Cc1ccccc1)NC(=O)[C@H](Cc1ccc(O)cc1)NC(=O)[C@H]1CCCC[C@@H]1C(=O)O (HELM PEPTIDE1{[O=C(O)[C@H]1CCCC[C@@H]1C(=O)[*:2]].Y.F.E.F.[CN[*:1]]}$$$$V2.0) | 5.2 |
| CNC(=O)[C@@H](Cc1c[nH]c2ccccc12)NC(=O)[C@H](CCC(=O)O)NC(=O)[C@H](Cc1ccccc1)NC(=O)[C@H](Cc1ccc(O)cc1)NC(=O)[C@H]1CCCC[C@@H]1C(=O)O | 0.51 |
| CNC(=O)[C@H](Cc1c[nH]c2ccccc12)NC(=O)[C@H](CCC(=O)O)NC(=O)[C@H](Cc1ccccc1)NC(=O)[C@H](Cc1ccc(O)cc1)NC(=O)[C@@H]1CCCC[C@H]1C(=O)O | 1.1 |
| CNC(=O)[C@H](Cc1ccc(Cl)cc1)NC(=O)[C@H](CCC(=O)O)NC(=O)[C@H](Cc1ccccc1)NC(=O)[C@H](Cc1ccc(O)cc1)NC(=O)[C@H](CCC(=O)O)NC(C)=O (HELM PEPTIDE1{[ac].E.Y.F.E.[O=C([C@H](Cc1ccc(Cl)cc1)N[*:1])[*:2]].[CN[*:1]]}$$$$V2.0) | 0.26 |
| CNC(=O)[C@H](Cc1ccccc1)NC(=O)[C@H](CCC(=O)O)NC(=O)[C@H](Cc1ccccc1)NC(=O)[C@H](Cc1ccc(O)cc1)NC(=O)[C@@H]1CCC[C@H]1C(=O)O (HELM PEPTIDE1{[O=C(O)[C@@H]1CCC[C@H]1C(=O)[*:2]].Y.F.E.F.[CN[*:1]]}$$$$V2.0) | 3.8 |
| CNC(=O)[C@H](Cc1ccccc1)NC(=O)[C@H](CCC(=O)O)NC(=O)[C@H](Cc1ccccc1)NC(=O)[C@H](Cc1ccc(O)cc1)NC(=O)[C@@H]1CCCC[C@H]1C(=O)O (HELM PEPTIDE1{[O=C(O)[C@@H]1CCCC[C@H]1C(=O)[*:2]].Y.F.E.F.[CN[*:1]]}$$$$V2.0) | 0.17 |
| CNC(=O)[C@H](Cc1ccccc1)NC(=O)[C@H](CCC(=O)O)NC(=O)[C@H](Cc1ccccc1)NC(=O)[C@H](Cc1ccc(O)cc1)NC(=O)[C@H](CC(N)=O)NC(C)=O (HELM PEPTIDE1{[ac].N.Y.F.E.F.[CN[*:1]]}$$$$V2.0) | 0.46 |
| CNC(=O)[C@H](Cc1ccc2ccccc2c1)NC(=O)CNC(=O)[C@H](Cc1ccccc1)NC(=O)[C@H](Cc1ccc(O)cc1)NC(=O)[C@H](CC(=O)O)NC(C)=O (HELM PEPTIDE1{[ac].D.Y.F.G.[O=C([C@H](Cc1ccc2ccccc2c1)N[*:1])[*:2]].[CN[*:1]]}$$$$V2.0) | 0.24 |
| CNC(=O)[C@H](Cc1ccccc1)NC(=O)[C@H](CCC(=O)O)NC(=O)[C@H](Cc1ccccc1)NC(=O)[C@H](Cc1ccc(O)cc1)NC(=O)CCC(=O)O (HELM PEPTIDE1{[O=C(O)CCC(=O)[*:2]].Y.F.E.F.[CN[*:1]]}$$$$V2.0) | 0.25 |
| CNC(=O)[C@H](Cc1c[nH]c2cc(Cl)ccc12)NC(=O)[C@H](CCC(=O)O)NC(=O)[C@H](Cc1ccccc1)NC(=O)[C@H](Cc1ccc(O)cc1)NC(=O)[C@H]1CCCC[C@@H]1C(=O)O (X2-YFE[Trp(6-Cl)]-NHMe) | 7.5 |
| CNC(=O)[C@H](Cc1c[nH]c2ccccc12)NC(=O)[C@H](CCC(=O)O)NC(=O)[C@H](Cc1ccccc1)NC(=O)[C@H](Cc1ccc(O)cc1)NC(=O)C1CCC1C(=O)O (some centres undefined) (HELM PEPTIDE1{[O=C(O)C1CCC1C(=O)[*:2]].Y.F.E.W.[CN[*:1]]}$$$$V2.0) | 4.3 |
